High-throughput results deposited in PubChem by several laboratories.
CR mimetic SO: reduction of superoxide in aged yeast, primary screen, HTS; superoxide response (% of plate mean), % at 10 µM; 330,000 compounds, 0.18% hits; S. cerevisiae aged cells, superoxide DHE fluorescence; stronger effect = lower value;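 active = superoxide response under a set limit, about three screen SD below normal, cut at about 65% in these data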;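 also: yeast aged for seven days with compound at 30 °C before DHE staining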
beta cell repl: inducers of MIN6 beta-cell proliferation, primary screen, ATP luminescence, uHTS; proliferation, % at 10 µM; 330,000 compounds, 0.29% hits; MIN6 cells proliferation, ATPlite luminescence, 48 h; cells starved in 0.2% serum; 100% = growth in 10% serum;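 active = compounds whose signal lies at least 3.5 SD above the mean of all wells on their plate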
UCH37 inh: inhibitors of human UCH37 deubiquitinase, primary screen, biochemical, Ub-AMC cleavage, fluorescence. purified proteasome/UCH37. AID 588478, 2011. inhibition, % (test concentration not listed). 330,000 compounds, 0.33% hits. Ubiquitin carboxyl-terminal hydrolase isozyme L5 (Homo sapiens), Q9Y5K5;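 active = mean inhibition over replicate wells above about 20%, limit read from the data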
Target sequence (Q9Y5K5 whole entry, looked up): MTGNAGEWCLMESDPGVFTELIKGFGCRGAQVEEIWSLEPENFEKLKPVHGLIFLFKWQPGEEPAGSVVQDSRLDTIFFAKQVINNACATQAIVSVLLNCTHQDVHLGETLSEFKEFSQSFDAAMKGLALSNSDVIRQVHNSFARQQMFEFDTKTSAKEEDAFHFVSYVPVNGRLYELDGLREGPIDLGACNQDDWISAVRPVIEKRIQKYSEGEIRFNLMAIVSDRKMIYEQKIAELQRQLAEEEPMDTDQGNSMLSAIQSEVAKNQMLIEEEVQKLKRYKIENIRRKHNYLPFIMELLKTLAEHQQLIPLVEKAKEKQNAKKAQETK
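Material: Human UCH37 enzyme supplied as purified proteasome complex | Schedule: 30 min preincubation with enzyme, 25 min cleavage at room temperature | Detection: AMC fluorescence 355/460 nm | Measure: % inhibition of Ub-AMC cleavage fluorescence | Controls: Wells without proteasome as full block, compound-free enzyme plus substrate as uninhibited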
Rev-erbA mod: modulators of Rev-erb alpha DNA binding, primary screen, biochemical, FITC-DNA, fluorescence polarization, uHTS. activity, % at 10 µM. 370,000 compounds, 0.79% hits. Nuclear receptor subfamily 1 group D member 1 (Homo sapiens), P20393. Rev-erbα–FITC-DNA binding, 90 min. AID 1259318, 2017;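 active = activity above about 14%, limit read from the data; passing the limit was not always enough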
PG9 Ab binder: binders of HIV-1 gp120 antibody PG9, primary screen, biochemical, TR-FRET | HIV-1 gp120 / PG9 antibody interaction | TR-FRET gp120-PG9 antibody binding | inhibition, % at 6.7 µM | 360,000 compounds, 0.43% hits | AID 624416, 2012; in the data active = inhibition above about 8.5%
Rce1 inh: yeast Rce1p protease inhibitors, primary screen, biochemical, fluorescence, cell-free homogeneous; CAAX prenyl protease 2 (Saccharomyces cerevisiae (strain ATCC 204508 / S288c)), Q03530; yeast membranes, quenched prenylated peptide cleavage fluorescence; calls only; 290,000 compounds, 0.27% hits; AID 2563, 2010;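 active = fall in fluorescence gain of 50% or more versus controls, with final raw signal at or below 3038400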
Target sequence (Q03530 whole entry, looked up): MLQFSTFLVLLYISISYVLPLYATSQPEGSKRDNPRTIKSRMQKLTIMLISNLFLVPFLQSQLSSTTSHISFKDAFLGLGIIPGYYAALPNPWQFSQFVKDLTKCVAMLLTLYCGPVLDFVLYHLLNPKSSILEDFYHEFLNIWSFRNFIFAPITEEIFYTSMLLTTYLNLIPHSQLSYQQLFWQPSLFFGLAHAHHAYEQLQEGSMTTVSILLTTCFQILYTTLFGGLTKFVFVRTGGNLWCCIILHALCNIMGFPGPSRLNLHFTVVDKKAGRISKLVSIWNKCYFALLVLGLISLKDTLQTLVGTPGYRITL
PG9 binder conf: binders of anti-gp120 antibody PG9, confirmation, biochemical, TR-FRET; shares compounds with PG9 Ab binder; TR-FRET PG9 antibody binding; inhibition, % at 6.7 µM; 1,500 compounds, 90% hits; in the data active = inhibition above about 9%
PGV04 counter: binders of control antibody PGV04, counter-screen for PG9 antibody binder project, biochemical, TR-FRET, distinct HIV envelope site; shares compounds with PG9 Ab binder; TR-FRET PGV04 antibody-gp120 binding; AID 651604, 2012; inhibition, % at 6.7 µM; 1,500 compounds, 95% hits; in the data active = inhibition above about 9.5%
PG9 binder DR: small-molecule binders of antibody PG9, dose response, biochemical, TR-FRET, HIV-1 gp120 antibody. 95 tested, under 10 active. IC50, µM. TR-FRET PG9 antibody-gp120 binding inhibition. shares compounds with PG9 Ab binder. AID 651848, 2012; in the data active = IC50 below about 10 µM
PGV04 binding DR: binders of control antibody PGV04, dose response, counter-screen for PG9 antibody binder project, biochemical, TR-FRET, distinct HIV envelope site | TR-FRET binding to control antibody PGV04 | AID 651937, 2012 | shares compounds with PG9 Ab binder | 95 compounds, 20% hits | IC50, µM
PG126 DR counter: binders of control antibody PG126, dose response, counter-screen for PG9 antibody binder project, biochemical, TR-FRET, distinct HIV envelope site. 95 compounds, 20% hits. shares compounds with PG9 Ab binder. AID 651939, 2012. TR-FRET binding to antibody PG126, counterscreen. IC50, µM
NR1D1 mod conf: modulators of Rev-erb alpha DNA binding, confirmation, biochemical, FITC-DNA, fluorescence polarization, single point. shares compounds with Rev-erbA mod. 90 min. activation, % at 25 µM. 3,000 compounds, 61% hits. AID 1259319, 2017;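 active = activation at or above a set limit, or at least 3 SD above the negative control mean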
RORg DNA counter: modulation of RORgamma DNA binding, dose response, counter-screen for Rev-erb alpha modulator project, biochemical, fluorescence polarization, FITC-DNA; purified RORgamma protein-FITC-DNA binding; 910 compounds, 8% hits; shares compounds with Rev-erbA mod; IC50, µM; AID 1259320, 2017;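 active = Compounds whose fitted half-maximal concentration for disrupting protein-DNA binding is below 10 micromolar; the record names Rev-erb in its text, so the target is in doubt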
Each line names hits and unclear results; the compound was inactive in the other large screens (follow-up assays come after a bar, where shown). Sampled rows, rich in hits. Any-hit rate of the full collection: about 1.9%. Rule as the data show it, unless noted: active = IC50 below about 9 µM; inactive = the rest.

Cc1cc(-c2sccc2Br)nc(-n2cccc2)n1	Rev-erbA mod 49.7, PG9 Ab binder 10.9 (no result: CR mimetic SO, beta cell repl) | PG9 binder conf 23.2 | PGV04 counter 31.5 | NR1D1 mod conf 27.3
N#Cc1ccc(CSc2nnc(NC(=O)c3ccc4ncsc4c3)s2)cc1	Rev-erbA mod 60, PG9 Ab binder 32 | PG9 binder conf 30 | PGV04 counter 48 | NR1D1 mod conf 23
S=c1[nH]nc(-c2cc(-c3ccccc3)n[nH]2)n1N=Cc1ccc(Cl)c(Cl)c1	none (no result: CR mimetic SO, beta cell repl, Rev-erbA mod, PG9 Ab binder, Rce1 inh)
CCOc1ccccc1N(CC(=O)Nc1ccc(OC)c(OC)c1)S(=O)(=O)c1ccccc1	none
CC(C)(C)c1cccc(C=NO)c1O	none (no result: CR mimetic SO, beta cell repl, Rev-erbA mod, PG9 Ab binder, Rce1 inh)
CCOc1ccc2nc(SCC(=O)Nc3cc(C)on3)c(C)cc2c1	Rev-erbA mod 57.7, PG9 Ab binder 27.9 (no result: Rce1 inh) | PG9 binder conf 32.9 | PGV04 counter 51.1 | NR1D1 mod conf inactive
CC(C)Nc1nc(-c2ccncc2)nc(-c2ccccc2)c1C#N	Rev-erbA mod 40.1, PG9 Ab binder 9.1 | PG9 binder conf 43.1 | PGV04 counter 60.8 | NR1D1 mod conf inactive
COc1ccc(NC(=O)CSc2nnc(-c3cccs3)n2-c2ccccc2)cc1	Rev-erbA mod 25, PG9 Ab binder 22 | PG9 binder conf 33 | PGV04 counter 57 | NR1D1 mod conf 21
S=c1[nH]cc(-c2ccc(Cl)cc2)n1Cc1ccccc1	Rev-erbA mod 26, PG9 Ab binder 16 | PG9 binder conf 17 | PGV04 counter 21 | NR1D1 mod conf inactive
Cc1cccc(C=NNC(=O)NC2CCCCC2)c1	none (no result: CR mimetic SO, beta cell repl, Rev-erbA mod, PG9 Ab binder, Rce1 inh)
Cc1nc(SCC(=O)Nc2ccc3c(c2)OCCO3)c2oc3ccccc3c2n1	Rev-erbA mod 294.1, PG9 Ab binder 33.2 | PG9 binder conf 37.6 | PGV04 counter 24.0 | PG9 binder DR inactive | PGV04 binding DR inactive | PG126 DR counter inactive | NR1D1 mod conf 301.9
CCCCNS(=O)(=O)c1ccc2nc(-c3cccnc3)cc(C(=O)NCCCOCC)c2c1	none (no result: Rev-erbA mod, PG9 Ab binder)
COc1ccccc1OCCOc1ccc(C=Nn2cnnc2)cc1	none (no result: CR mimetic SO, beta cell repl, Rev-erbA mod, PG9 Ab binder, Rce1 inh)
Cc1cc(NC(=O)CSc2nc3ccccc3c(=O)n2Cc2ccc(F)cc2)no1	Rev-erbA mod 52.5, PG9 Ab binder 41.6 | PG9 binder conf 62.4 | PGV04 counter 65.4 | NR1D1 mod conf 26.5
CN(C)C(=O)CSc1nc2ccccc2c(=O)[nH]1	none
COC(=O)c1c(-c2ccccc2)csc1NC(=O)c1ccco1	Rev-erbA mod 19, PG9 Ab binder 17 | PG9 binder conf 9.8 | PGV04 counter 14 | NR1D1 mod conf inactive
Cc1ccc(C)c(Cn2c(=O)n(CCCC(=O)NCc3ccco3)c(=O)c3ccccc32)c1	none
O=C(CSc1nc2nc3c(cc2c(=O)n1-c1ccccc1)CCCC3)Nc1ccccc1	Rev-erbA mod 27, PG9 Ab binder 18 | PG9 binder conf 31 | PGV04 counter 46 | NR1D1 mod conf 20
Clc1nc(Oc2ccccc2)nc(-c2cn(-c3ccccc3)c3ccccc23)n1	none
COc1cccc(NC(=O)CC(C)=NNC(=O)c2ccccc2Cl)c1	none (no result: CR mimetic SO, beta cell repl, Rev-erbA mod, PG9 Ab binder, Rce1 inh)
COc1ccccc1C=NNC(=O)c1ccc(-c2ccccc2)cc1	none (no result: CR mimetic SO, beta cell repl, Rev-erbA mod, PG9 Ab binder, Rce1 inh)
CCn1c(=O)c(-c2nc3ccccc3[nH]2)c(O)c2ccccc21	Rev-erbA mod 31.9, PG9 Ab binder 44.5 | PG9 binder conf 42.6 | PGV04 counter 49.4 | NR1D1 mod conf inactive
COc1ccc(NC(=O)NNC(=O)COc2ccc3cc(Br)ccc3c2)c(OC)c1	Rev-erbA mod 118, PG9 Ab binder 61 | PG9 binder conf 63 | PGV04 counter 74 | NR1D1 mod conf 111 | RORg DNA counter inactive
COc1ccc(C(=O)Nc2nnc(Cc3ccccc3)s2)c(OC)c1	Rev-erbA mod 70.8, PG9 Ab binder 68.2 (no result: UCH37 inh, Rce1 inh) | PG9 binder conf 38.7 | PGV04 counter 31.9 | PG9 binder DR inactive | PGV04 binding DR inactive | PG126 DR counter inactive | NR1D1 mod conf 52.8 | RORg DNA counter inactive
CC(=NNS(=O)(=O)c1cc(C)ccc1C)c1ccncc1	none (no result: CR mimetic SO, beta cell repl, Rev-erbA mod, PG9 Ab binder, Rce1 inh)
CCOc1ccc(NC(=O)NC2CC(=O)N(c3ccc(OC)cc3)C2)cc1 (stereo not given)	none
O=C(O)CSc1nc2ccccc2nc1Cc1ccccc1F	Rev-erbA mod 22, PG9 Ab binder 10 | PG9 binder conf 16 | PGV04 counter 27 | NR1D1 mod conf inactive
Cc1ccc2nc(SCC(=O)Nc3cc(C)on3)c(C)cc2c1	Rev-erbA mod 39.6, PG9 Ab binder 17.7 | PG9 binder conf 26.1 | PGV04 counter 43.9 | NR1D1 mod conf 20.6
COc1cccc(-c2ccc(C#N)c(SCC(=O)NCCc3cccc(Cl)c3)n2)c1	Rev-erbA mod 34.1, PG9 Ab binder 22.2 (no result: Rce1 inh) | PG9 binder conf 23.9 | PGV04 counter 43.3 | NR1D1 mod conf 23.3
C[C@@H](NC(=O)c1ncn2c1c(=O)[nH]c1ccc(Br)cc12)c1ccccc1	Rev-erbA mod 132, PG9 Ab binder 18 (no result: CR mimetic SO, beta cell repl, UCH37 inh, Rce1 inh) | PG9 binder conf 46 | PGV04 counter 54 | NR1D1 mod conf 23
